Reference: ChEMBL document CHEMBL2093137, “WHO-TDR NTD Screening”
In brackets after ≈: the same amount, converted by molar mass.

Assays:
[1] = WHO-TDR: Cytotoxicity; format: toxicity, cell-based; details: human, MRC5 cells
Plasmodium falciparum K1 = test: WHO-TDR: Malaria; format: functional, organism-based, Homo sapiens; details: Erythrocyte
Summary of the method: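 A diverse library of 10,000 compounds from Life Chemicals, filtered for drug-likeness and reactive groups, was screened against the intra-erythrocytic Plasmodium falciparum K1 strain in human red blood cells. Previously published standard procedures were followed, with a reference drug as positive control. Antiplasmodial potency is given as IC50.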

Trypanosoma cruzi = test: WHO-TDR: Chagas disease; format: functional, organism-based, Homo sapiens; details: MRC5
Summary of the method: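 Following previously published standard procedures, with a reference drug as positive control, a whole-organism assay was run on Trypanosoma cruzi Tulahuen CL2 beta-galactosidase strain amastigotes inside MRC-5SV2 human lung fibroblast host cells. The 10,000 compounds tested formed a diverse Life Chemicals library filtered for drug-likeness and reactive groups. Results are expressed as IC50 for antiparasitic potency.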

[2] = test system: Trypanosoma brucei brucei; test: WHO-TDR: Human African Trypanosomiasis (HAT); format: functional, organism-based; details: Squib-427
Summary of the method: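 A diverse library of 10,000 compounds from Life Chemicals, filtered for drug-likeness and reactive groups, was screened against bloodstream forms of Trypanosoma brucei Squib 427 strain in a whole-organism assay. Previously published standard procedures were followed, with reference drugs serving as positive controls. Antiparasitic potency is given as IC50.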

Leishmania infantum = test: WHO-TDR: Leishmaniasis; format: functional, organism-based, Mus musculus; details: Macrophage
Summary of the method: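 A diverse library of 10,000 compounds from Life Chemicals, filtered for drug-likeness and reactive groups, was screened against whole organisms. The targets were intracellular amastigotes of Leishmania infantum MHOM/MA(BE)/67 growing in murine peritoneal macrophages. Previously published standard procedures were followed, with a reference drug as positive control. Antiparasitic potency is given as IC50.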

Schistosoma mansoni = test: WHO-TDR: Schistosomiasis; format: functional; design: concentration or dose not given beside the values
Summary of the method: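 A diverse library of 10,000 compounds from Life Chemicals, filtered for drug-likeness and reactive groups, was screened against whole larval and/or adult Schistosoma mansoni worms of the Puerto Rican strain. Previously published standard procedures were followed, with a reference drug as positive control. Activity is given as percent inhibition and as IC50.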

Onchocerca ochengi = test: WHO-TDR: Onchocerciasis; format: functional; design: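 at 12.5 µM on microfilariae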
Summary of the method: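 A diverse library of 10,000 compounds from Life Chemicals, filtered for drug-likeness and reactive groups, was screened against whole microfilariae of Onchocerca ochengi or Onchocerca lienalis. These animal pathogens served as stand-ins for the human parasite. Activity is given as percent inhibition and as IC50.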

Brugia malayi = test: WHO-TDR: Lymphatic Filariasis; format: functional; design: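 tested at 10 µM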
Summary of the method: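 A diverse library of 10,000 compounds from Life Chemicals was screened against Brugia malayi microfilariae in a whole-organism assay. The library had been filtered for drug-likeness and reactive groups. Activity is given as percent inhibition and as IC50.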

Row | Structure (SMILES) | IC50 (Plasmodium falciparum K1) | IC50 [2] | IC50 (Leishmania infantum) | IC50 [1] | IC50 (Trypanosoma cruzi) | % Inhibition (Schistosoma mansoni) | % Inhibition (Onchocerca ochengi) | % Inhibition (Brugia malayi)
1 | CCOc1ncccc1C(=O)N1CCN(c2ccc(-c3ccc(Cl)cc3)nn2)CC1 | > 12.7 µg/mL | > 12.7 µg/mL | > 12.7 µg/mL | > 12.7 µg/mL | 8.92 µg/mL (≈ 21 µM) | 100% | 0% | 0%
2 | CC(C)(C)C(=O)N1CCN(c2ccc(-c3ccncc3)nn2)CC1 | > 9.76 µg/mL | > 9.76 µg/mL | > 9.76 µg/mL | > 9.76 µg/mL | > 9.76 µg/mL | 100% | 0% | 33.33%
3 | O=C(c1ccc(F)cc1F)N1CCN(c2ccc(-c3cccnc3)nn2)CC1 | > 11.4 µg/mL | > 11.4 µg/mL | 0.37 µg/mL (≈ 0.97 µM) | > 11.4 µg/mL | > 11.4 µg/mL | 0% | 0% | 33.33%
4 | O=C(C1CC1)N1CCN(c2ccc(-c3ccccn3)nn2)CC1 | 1.05 µg/mL (≈ 3.39 µM) | 2.94 µg/mL (≈ 9.49 µM) | > 9.28 µg/mL | 2.38 µg/mL (≈ 7.7 µM) | 2.1 µg/mL (≈ 6.77 µM) | 25% | 100% | 33.33%
5 | COc1cccc(C(=O)N2CCN(c3ccc(-c4ccccn4)nn3)CC2)c1OC | 0.548 µg/mL (≈ 1.35 µM) | 3.85 µg/mL (≈ 9.49 µM) | 1.81 µg/mL (≈ 4.46 µM) | 5.68 µg/mL (≈ 14 µM) | 0.421 µg/mL (≈ 1.04 µM) | 33.3% | 100% | 33.33%
6 | CC(C)CC(=O)N1CCN(c2ccc(-c3ccccn3)nn2)CC1 | 1.13 µg/mL (≈ 3.46 µM) | 3.09 µg/mL (≈ 9.49 µM) | 3.09 µg/mL (≈ 9.49 µM) | 3.86 µg/mL (≈ 11.9 µM) | 0.763 µg/mL (≈ 2.34 µM) | 25% | 100% | 33.33%
7 | O=C(C1CCCC1)N1CCN(c2ccc(-c3ccccn3)nn2)CC1 | 4.13 µg/mL (≈ 12.3 µM) | 3.2 µg/mL (≈ 9.49 µM) | 0.328 µg/mL (≈ 0.972 µM) | 4.9 µg/mL (≈ 14.5 µM) | 1.19 µg/mL (≈ 3.52 µM) | 41.7% | 0% | 33.33%
8 | O=C(CC1CCCC1)N1CCN(c2ccc(-c3ccccn3)nn2)CC1 | 0.731 µg/mL (≈ 2.08 µM) | 0.409 µg/mL (≈ 1.16 µM) | 0.341 µg/mL (≈ 0.97 µM) | 5.57 µg/mL (≈ 15.9 µM) | 0.466 µg/mL (≈ 1.33 µM) | 33.3% | 0% | 33.33%
9 | O=S(=O)(c1cccc(F)c1)N1CCN(c2ccc(-c3ccncc3)nn2)CC1 | > 12 µg/mL | > 12 µg/mL | 0.388 µg/mL (≈ 0.971 µM) | > 12 µg/mL | > 12 µg/mL | 0% | 0% | 33.33%
10 | COc1ccc(S(=O)(=O)N2CCN(c3ccc(-c4ccncc4)nn3)CC2)c(OC)c1 | 2.48 µg/mL (≈ 5.62 µM) | > 13.2 µg/mL | 0.429 µg/mL (≈ 0.972 µM) | > 13.2 µg/mL | 5.69 µg/mL (≈ 12.9 µM) | 0% | 0% | 33.33%
11 | CS(=O)(=O)N1CCN(c2ccc(-c3ccccn3)nn2)CC1 | > 9.58 µg/mL | > 9.58 µg/mL | > 9.58 µg/mL | > 9.58 µg/mL | 0.22 µg/mL (≈ 0.689 µM) | 0% | 0% | 0%
12 | O=C(Nc1ccc(F)cc1)Nc1cccc(-c2ccc(N3CCCC3)nn2)c1 | > 11.3 µg/mL | > 11.3 µg/mL | > 11.3 µg/mL | > 11.3 µg/mL | > 11.3 µg/mL | 0% | 100% | 0%
13 | COc1ccc(-c2cccc(NC(=O)Nc3ccc(C)cc3)c2)nn1 | > 10 µg/mL | > 10 µg/mL | > 10 µg/mL | > 10 µg/mL | 7.36 µg/mL (≈ 22 µM) | 58.3% | 100% | 0%
14 | O=C(Cc1csc(SCC(=O)c2ccccc2)n1)NCCC1=CCCCC1 | > 12 µg/mL | 5.07 µg/mL (≈ 12.6 µM) | > 12 µg/mL | > 12 µg/mL | 3.65 µg/mL (≈ 9.11 µM) | 33.3% | 100% | 0%
15 | NC(=O)Cc1csc(SCC(=O)c2ccccc2)n1 | > 8.77 µg/mL | > 8.77 µg/mL | 0.284 µg/mL (≈ 0.971 µM) | > 8.77 µg/mL | > 8.77 µg/mL | 16.7% | 0% | 0%
16 | CCOC(=O)c1sc(-c2ccccc2)cc1NC(=O)c1ccnn1C | > 10.7 µg/mL | > 10.7 µg/mL | 0.345 µg/mL (≈ 0.971 µM) | > 10.7 µg/mL | > 10.7 µg/mL | 0% | 0% | 0%
17 | Cn1nccc1C(=O)Nc1nc2c(s1)CSc1ccccc1-2 | > 9.85 µg/mL | 0.315 µg/mL (≈ 0.959 µM) | 3.19 µg/mL (≈ 9.71 µM) | 0.145 µg/mL (≈ 0.442 µM) | 2.05 µg/mL (≈ 6.23 µM) | 100% | 100% | 0%
18 | Cn1nccc1C(=O)Nc1sc(-c2ccccc2)cc1C(N)=O | > 9.79 µg/mL | 3.17 µg/mL (≈ 9.71 µM) | 3.17 µg/mL (≈ 9.71 µM) | 8.31 µg/mL (≈ 25.4 µM) | 6.26 µg/mL (≈ 19.2 µM) | 100% | 0% | 0%
19 | COc1ccc(-c2ccc(N3CCN(C(=O)c4c(F)cccc4F)CC3)nn2)cc1OC | > 13.2 µg/mL | > 13.2 µg/mL | 0.428 µg/mL (≈ 0.972 µM) | > 13.2 µg/mL | > 13.2 µg/mL | 8.3% | 0% | 0%
20 | COc1ccc(OC)c2sc(N(CC3CCCO3)C(=O)c3ccn(C)n3)nc12 (stereo not drawn) | > 12.1 µg/mL | > 12.1 µg/mL | 0.391 µg/mL (≈ 0.971 µM) | > 12.1 µg/mL | > 12.1 µg/mL | 16.7% | 0% | 0%

Second part, led by results:

Row | IC50 (Plasmodium falciparum K1) | IC50 [2] | IC50 (Leishmania infantum) | Structure (SMILES) | IC50 [1] | IC50 (Trypanosoma cruzi) | % Inhibition (Schistosoma mansoni) | % Inhibition (Onchocerca ochengi) | % Inhibition (Brugia malayi)
21 | > 12.7 µg/mL | > 12.7 µg/mL | > 12.7 µg/mL | O=S(=O)(c1ccc(Cl)s1)N1CCN(c2ccc(-c3ccccn3)nn2)CC1 | > 12.7 µg/mL | 0.438 µg/mL (≈ 1.04 µM) | 0% | 0% | 0%
22 | > 12.9 µg/mL | > 12.9 µg/mL | 0.418 µg/mL (≈ 0.971 µM) | COc1ccc(C)cc1S(=O)(=O)N1CCN(c2ccc(-c3cccs3)nn2)CC1 | > 12.9 µg/mL | > 12.9 µg/mL | 0% | 0% | 0%
23 | > 11.6 µg/mL | > 11.6 µg/mL | 0.376 µg/mL (≈ 0.97 µM) | O=S(=O)(c1cccnc1)N1CCN(c2ccc(-c3cccs3)nn2)CC1 | > 11.6 µg/mL | > 11.6 µg/mL | 0% | 0% | 50%
24 | > 9.4 µg/mL | 0.383 µg/mL (≈ 1.22 µM) | > 9.4 µg/mL | Cc1ccc(C(=O)Nc2nnc(Cc3cccs3)o2)cc1C | > 9.4 µg/mL | 3.01 µg/mL (≈ 9.61 µM) | 25% | 0% | 50%
25 | > 10.8 µg/mL | 0.342 µg/mL (≈ 0.949 µM) | > 10.8 µg/mL | O=C(Nc1nnc(Cc2cccs2)o1)c1cc(Cl)sc1Cl | 0.967 µg/mL (≈ 2.68 µM) | 0.632 µg/mL (≈ 1.75 µM) | 0% | 0% | 0%
26 | > 10.4 µg/mL | 3.35 µg/mL (≈ 9.71 µM) | 0.336 µg/mL (≈ 0.973 µM) | CCSc1ccccc1C(=O)Nc1nnc(Cc2cccs2)o1 | 9.48 µg/mL (≈ 27.5 µM) | 3.48 µg/mL (≈ 10.1 µM) | 33.3% | 0% | 0%
27 | > 14.7 µg/mL | 6.68 µg/mL (≈ 13.6 µM) | 0.475 µg/mL (≈ 0.971 µM) | O=C(Nc1nnc(-c2ccc(Br)s2)o1)C1CCCN1S(=O)(=O)c1cccs1 (stereo not drawn) | > 14.7 µg/mL | > 14.7 µg/mL | 8.3% | 0% | 0%
28 | > 14.5 µg/mL | 4.75 µg/mL (≈ 9.83 µM) | 4.69 µg/mL (≈ 9.71 µM) | CN(C1CC1)S(=O)(=O)c1ccc(C(=O)Nc2nnc(-c3ccc(Br)s3)o2)cc1 | 3.91 µg/mL (≈ 8.09 µM) | 4.76 µg/mL (≈ 9.85 µM) | 0% | 100% | 0%
29 | > 11 µg/mL | > 11 µg/mL | > 11 µg/mL | Cc1cc(C(=O)Nc2nnc(-c3ccc(Br)s3)o2)nn1C | 3.2 µg/mL (≈ 8.68 µM) | > 11 µg/mL | 8.3% | 100% | 0%
30 | > 10.2 µg/mL | > 10.2 µg/mL | 0.331 µg/mL (≈ 0.97 µM) | O=C(Nc1nnc(-c2ccc(Br)s2)o1)c1ccno1 | > 10.2 µg/mL | > 10.2 µg/mL | 16.7% | 0% | 0%
31 | > 9.88 µg/mL | > 9.88 µg/mL | > 9.88 µg/mL | COc1ccc(-c2nnc(NC(=O)c3ccn(C)n3)o2)cc1OC | 1.41 µg/mL (≈ 4.28 µM) | > 9.88 µg/mL | 25% | 100% | 0%
